S1P3 antagonist: blocks the human S1P3 receptor. AID 485. Q99500. inhibition, % at 4.98 µM. 170,000 tested, 0.27% active. CHO S1P3 NFAT-BLA reporter, FRET fluorescence, antagonist mode;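 active = inhibition above the plate cutoff, the mean inhibition of test wells on that plate plus 3 SD, cut at about 28% in these data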;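 also: cells challenged with S1P at its EC80 of 0.8 µM; blue over green emission ratio from cleaved BLA substrate after 4 h stimulation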
Target sequence (Q99500 whole entry, looked up): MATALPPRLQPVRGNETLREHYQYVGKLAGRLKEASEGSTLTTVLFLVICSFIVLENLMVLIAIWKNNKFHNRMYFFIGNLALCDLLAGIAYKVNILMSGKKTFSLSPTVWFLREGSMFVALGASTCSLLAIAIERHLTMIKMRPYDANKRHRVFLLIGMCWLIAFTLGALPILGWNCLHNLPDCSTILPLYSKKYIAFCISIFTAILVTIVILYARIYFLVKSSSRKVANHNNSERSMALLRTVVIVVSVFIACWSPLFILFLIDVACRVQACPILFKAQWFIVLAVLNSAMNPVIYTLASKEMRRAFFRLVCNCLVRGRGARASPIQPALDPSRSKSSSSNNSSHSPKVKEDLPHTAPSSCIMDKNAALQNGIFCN
CHOP inh: blocks CHOP induction under ER stress; CHO-K1 CHOP-promoter luciferase, tunicamycin-induced, 15-18 h; inhibition, % at 10 µM; 220,000 tested, 3.8% active; AID 2732;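 active = compounds that reduced the stress-induced luciferase reporter signal by more than about 70% of percent inhibition, limit read from the data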
MDM2 E3 inh: inhibitors of human Mdm2 E3 ubiquitin ligase | 210,000 tested, 0.11% active | signal enhancement, % at 5 µM | cell-based MDM2 ubiquitination luciferase reporter, 2 h; 0 = plate control, 100 = twice control, blank-subtracted | AID 1230;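 active = signal enhancement of 30% or more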;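 also: luminescence tracks abundance of the self-degrading MDM2-luciferase fusion protein; higher signal means inhibition of MDM2 E3 ligase activity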
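test system = mammalian cells stably expressing self-ubiquitinating, self-degrading MDM2 E3–luciferase fusion | quantity = 2000 cells/well | incubation = cell settling 4 h, compound treatment 2 h, both 37 °C | signal = luminescence with SteadyLite reagent, 15 min at room temperature | evaluation = % enhancement relative to plate controls after blank subtraction | benchmarks = plate controls and plate blanks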
Hsp70 activator: switches on Hsp70 transcription; 200,000 tested, 0.04% active; HeLa Hsp70 promoter luciferase reporter, luminescence; scaled: vehicle 0, proteasome-inhibitor control 100%; activation, % at 10 µM;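 active = activation above the mean across all tested compounds plus 3 SD, cutoff set per campaign, cut at about 5.5% in these data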
Hits are given with their value; – = inactive; · = not tested or not shown. The list is not random: actives were taken first. Their share in the collection is about 4%.

SMILES | S1P3 antagonist | CHOP inh | MDM2 E3 inh | Hsp70 activator
COc1ccc(CNC(=O)C/C(C)=N/NC(=O)COc2cccc(C)c2)cc1 | – | – | – | –
CCN(CC)c1c(-c2ccccc2)c2cc(C)ccc2[nH]c1=O | – | 95 | – | –
COc1ccc(-c2cc(-c3c(O)c(OC)c4occc4c3OC)[nH]n2)cc1OC | – | – | – | –
COC(=O)c1ccc(COn2nnc3ccccc32)cc1 | – | – | – | –
CCOc1ccc(N2CCc3c(C)nc(SC)nc32)cc1 | – | 96 | – | –
CCCCCCCCCCCCCCCCOCC(COCC(F)(F)F)OP(=O)(O)OCO (stereo unspecified) | · | – | · | ·
CCc1ccccc1NCC(=O)Nc1ccc(Cl)c(C(F)(F)F)c1 | – | 79 | – | –
COC(CNC(=O)CNC(=S)N(Cc1ccccc1)Cc1cccnc1)OC | – | – | – | –
NS(=O)(=O)c1ccc(NCc2ccccc2OCc2ccc(F)cc2)cc1 | · | – | – | –
COc1ccccc1N1CCN(C(c2cc3ccc(C)cc3[nH]c2=O)c2nnnn2C2CCCC2)CC1 (stereo unspecified) | – | – | – | –
CCOc1cc(CNCCSc2nnnn2C)cc(Br)c1OCc1ccc(F)cc1 | – | – | – | –
CCOC(=O)c1ccc(NC(=O)c2nc[nH]c2C(=O)N[C@@H](CC(C)C)C(=O)OC(C)(C)C)cc1 | · | – | – | ·
O=C(Nc1ccccc1)Nc1ncc([N+](=O)[O-])s1 | – | 86.0 | – | –
Cc1ccc(S(=O)(=O)N2CCC(=O)N(CCOCc3cccc(C(F)(F)F)c3)CC2)cc1 | – | 79.1 | · | –
Cc1nnc(SCCn2c(N3CCC(Cc4ccccc4)CC3)nc3c2c(=O)[nH]c(=O)n3C)s1 | – | – | · | ·
CC(C)c1ccc(OCc2cccc(C(=O)N/N=C/c3cccnc3)c2)cc1 | – | – | 34 | –
CCc1cccc(CC)c1NC(=O)CN1CC(C)SC1=NC1CCCCC1 (stereo unspecified) | · | – | – | –
O=C(C[n+]1ccc(/C=N/O)cc1)N1CCCCC1 | – | – | – | ·
Cc1cnc(Nc2nc3ccccc3o2)nc1C(=O)Nc1cccc(C(F)(F)F)c1 | – | 91 | – | –
O=C(/C=C/c1ccccc1)Nc1cccc(S(=O)(=O)Nc2ccccc2F)c1 | – | – | – | –
CCOc1ccc(-c2nc(C#N)c(NCc3ccc4c(c3)OCO4)o2)cc1 | – | 78 | – | –
COCC(=O)NNC(=S)Nc1cccc(C)c1C | – | – | – | –
O=C(CCC(=O)c1ccc(F)cc1)Nc1cc(Cl)cc(Cl)c1 | · | 84 | – | –
CCCOc1cc(C)c(S(=O)(=O)n2ccc(C)n2)cc1C | – | 93 | – | –
COc1ccc2nc(/C(C#N)=C\c3ccc(C(=O)O)cc3)[nH]c2c1 | – | – | – | –
SMILES | S1P3 antagonist | CHOP inh | MDM2 E3 inh | Hsp70 activator
O=C1CN(C(=O)c2ccccc2)c2ccccc2N1 | – | – | – | –
BrC(/C=N/N1CCN(Cc2ccccc2)CC1)=C/c1ccccc1 | – | – | – | ·
CSC1=NC(=O)/C(=C\c2cccc3ccccc23)S1 | – | 103 | – | –
Cc1cc(C)cc(-n2ccnc2SCC(=O)Nc2ccc3c(c2)OCCO3)c1 | – | 84 | – | –
COc1ccccc1N/C=C1/Sc2cc(Cl)ccc2NC1=O | – | – | – | –
COc1cccc(Oc2cn[nH]c2-c2ccc(O)cc2O)c1 | – | · | – | –
CC(C)(C)C(=O)Nc1nc2cc3c(cc2s1)OCO3 | – | – | – | ·
C/C(=N\NC(=O)CC1N=C(Cc2ccccc2)NNC1=O)c1ccccc1 (stereo unspecified) | · | – | – | –
Cn1c(=O)cc(SCC(=O)NCCC2=CCCCC2)c2cc(Cl)ccc21 | – | 93 | – | –
CCOCCCNC(=O)c1c(N)n(-c2ccc3c(c2)OCO3)c2nc3ccccc3nc12 | – | 73 | – | ·
Oc1ccc(Cl)cc1C1=NNC(c2cc(Br)cc3c2OCOC3)C1 (stereo unspecified) | – | 79 | – | –
COc1ccccc1N/C(N)=N/c1nc(CSc2nc3ccccc3s2)cc(=O)[nH]1 | – | 94 | – | –
O=C(CCC1CCCN(Cc2cccc(Cl)c2)C1)NCc1ccccc1F (stereo unspecified) | – | – | – | ·
Cc1[nH]nc(N=CC2=C(O)CC(C)(C)CC2=O)c1-c1ccc(Cl)cc1 | – | 92.4 | – | –
CC(C)(C)c1nnc(NC(=O)c2cc(-c3ccccc3)nc3ccccc23)s1 | · | 74 | – | –
Cc1nnc(SCC(=O)NC2CCCCC2C)s1 (stereo unspecified) | – | – | – | –
CCCCc1c(C)c(C#N)c2nc3ccccc3n2c1Cl | – | 106 | – | –
Cc1cc(C)n2cc(CSc3ncn[nH]3)nc2n1 | – | – | – | –
CCOc1ccc(-c2nc(CSCC(=O)N3CCN(C(=O)c4ccco4)CC3)c(C)o2)cc1 | – | – | – | –
CCOC(=O)C1CCN(c2nc(C)nc3c2oc2ccccc23)CC1 | · | 75 | – | ·
O=C(CSc1nc2ccc(Cl)cc2[nH]1)Nc1ccc2c(c1)CCC2 | – | 71 | – | –
C=CCSc1nnc2n(CCc3ccccc3)c(=O)c3c4c(sc3n12)COC(C)(C)C4 | · | 71 | – | –
CCOC(=O)c1cc2c(=O)n3ccccc3nc2n(Cc2ccco2)c1=NC(=O)c1ccccc1OC | – | 72 | – | –
CC(C)(C)C1CCC(=NOC(=O)c2ccc(F)cc2)CC1 (stereo unspecified) | – | 82 | – | –
CC(C)c1csc(CN2CCN(CCc3ccccc3)C(CCO)C2)n1 (stereo unspecified) | – | – | – | –
SMILES | S1P3 antagonist | CHOP inh | MDM2 E3 inh | Hsp70 activator
COc1cccc(-c2nc(Oc3cccc(C)c3C)c3ccccc3n2)c1O | – | 82 | – | –
COc1cnc(-c2ccccc2)nc1Oc1cccc(C)c1C | · | 78 | – | –
CCOC(=O)c1c(NC(=O)c2cc(C(C)C)on2)sc(C(C)=O)c1C | · | 93.5 | – | –
O=C(/C=C/c1ccccc1)NCCSc1ccc(Cl)cc1 | · | 77 | – | –
COC(=O)CCN(C1CCCCC1)S(=O)(=O)c1ccc(S(=O)(=O)NC2CCCCC2)cc1 | · | 75 | – | –
O=C(NC1CCCCCC1)c1ccc2nc3cc(Cl)ccc3c(=O)n2c1 | – | – | – | –
COCCCNC(=O)c1c(N)n(-c2ccc3c(c2)OCO3)c2nc3ccccc3nc12 | – | · | – | –
C=CCSc1n[nH]c(-c2ccc(OCCC)cc2)n1 | – | – | – | –
Clc1nnc(N/N=C/c2ccccc2)c2ccccc12 | · | 75 | – | –
Cc1ccc(S(=O)(=O)N(C)C)cc1N | – | – | – | –
CCCCn1c(NC(=O)CC)c(C#N)c2nc3ccccc3nc21 | – | 94 | – | –
O=C(COC(=O)c1cc(=O)[nH]c2ccccc12)c1ccc(Br)cc1 | – | 72 | · | ·
COc1ccc(C)cc1Cn1c(S(C)(=O)=O)nc2ccccc21 | – | – | – | –
CCNC(=S)N/N=C/c1ccc(OCC(=O)Nc2ccc(OC)cc2)c(OC)c1 | – | – | – | –

Screening results (PubChem BioAssay)
